T cruzi intra: inhibitors of intracellular Trypanosoma cruzi, primary screen, cell-based, plate reader, single point, set 2; activity score (inhibition), % at 5.01 µM; intracellular Trypanosoma cruzi in host cells; hit rate 4.9% among 22,000; AID 651903, 2012; in the data active = activity score above about 55%; inconclusive = no clear call, values can overlap the other calls;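 also: parasites and compound incubated about four days before reading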
A1 apoptosis 2: A1 inhibitors via caspase activation, primary screen, cell-based, luminescence, HTS, two replicates; MEF A1-2A-BIM cells, caspase-Glo luminescence, 3 h; percent of clofoctol response, DMSO zero; caspase activation, % (no concentration beside the values); 24,000 tested, under 10 active; AID 2465, 2010; in the data active = caspase activation above about 5.9%; inconclusive = no clear call, values can overlap the other calls; inactive = below about 2.2%
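Evaluation: Caspase-3/7 activity from luminescence increase | Assay system: A1-2A-BIM mouse embryonic fibroblasts | Quantity: 2500 MEF cells/well | Medium: RPMI-1640 plus 10% FBS | Detection: Caspase-Glo 3/7 luminescence, 1 h at room temperature | Dosing: 50 nL compound per well, pinned | Timing: Cells settled overnight, compound exposure 3 h at 37 °C, 5% CO2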
INS-1E ATP HTS: protection of INS-1E cells from cytokine death, primary screen, ATP luminescence, single point. INS-1E cytokine-induced death, 48 h; normalised: neutral wells 0, positive control 100. protection from cytokine-induced ATP loss, % at 10 µM. hit rate 0.1% among 20,000. AID 488910, 2010;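 active = mean replicate protection from cytokine-induced ATP loss at least 50% and at least 75% of replicates each reaching 50%; inconclusive = meets only one of the two criteria, mean or replicate share; inactive = fails both the mean and replicate share criteria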
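Assay system: INS-1E rat cells / Quantity: 8000 cells per well / Medium: RPMI without phenol red, 5% FBS / Probe or stimulus: three-cytokine cocktail (IFN-γ, TNF-α, IL-1β) / Dosing: one compound concentration, pin transfer / Timing: 48 h co-treatment, 10 min post-lysis read / Technique: CellTiter-Glo luminescence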
Each line names hits and unclear results; the compound was inactive in the other large screens. The sample as a whole holds a higher share of hits than the screen did.

Cc1ccc(S(=O)(=O)Nc2ccc3c(c2)CC(=O)N([C@@H](C)CO)C[C@H](C)[C@@H](CN(C)S(=O)(=O)c2cccs2)O3)cc1	none
COC(=O)CCCCCCC(=O)N/N=C/c1ccc2c(c1)Cc1ccccc1-2	none
C[C@@H]1CN([C@@H](C)CO)C(=O)c2cccc(NC(=O)Nc3ccc(C(F)(F)F)cc3)c2O[C@@H]1CN(C)S(=O)(=O)c1ccc(Cl)cc1	T cruzi intra 70.1
C[C@@H]1CN([C@H](C)CO)C(=O)c2cccc(NC(=O)c3nc4ccccc4s3)c2O[C@@H]1CN(C)C(=O)Nc1ccc(F)cc1	none (no result: A1 apoptosis 2)
C[C@@H]1CN([C@@H](C)CO)C(=O)c2cccc(NC(=O)Nc3ccc(C(F)(F)F)cc3)c2O[C@H]1CN(C)C(=O)Nc1ccc(C(F)(F)F)cc1	T cruzi intra 72
C[C@@H]1CCCCO[C@@H](CN(C)C(=O)Nc2ccc(C(F)(F)F)cc2)[C@@H](C)CN([C@H](C)CO)C(=O)c2cc(NC(=O)NC3CCCCC3)ccc2O1	T cruzi intra 76
C[C@H](CO)N1C[C@H](C)[C@H](CN(C)Cc2ccncc2)Oc2c(NC(=O)c3ccncc3)cccc2C1=O	none
C[C@@H]1CN([C@H](C)CO)C(=O)c2cccc(NC(=O)c3ccncc3)c2O[C@@H]1CN(C)Cc1ccc2c(c1)OCO2	none
C[C@@H]1CN([C@@H](C)CO)C(=O)Cc2cc(NC(=O)Nc3ccc4c(c3)OCO4)ccc2O[C@@H]1CN(C)Cc1ccc(C(F)(F)F)cc1	T cruzi intra 67.7 (no result: A1 apoptosis 2)
C[C@H](CO)N1C[C@H](C)[C@H](CN(C)Cc2ccc(C(F)(F)F)cc2)Oc2ccc(NC(=O)Nc3ccc(C(F)(F)F)cc3)cc2CC1=O	T cruzi intra 72.1, A1 apoptosis 2 6.6
C[C@H]1CN([C@@H](C)CO)C(=O)Cc2cc(NC(=O)Nc3ccc4c(c3)OCO4)ccc2O[C@H]1CN(C)Cc1ccc(C(F)(F)F)cc1	T cruzi intra 67.7 (no result: A1 apoptosis 2)
C[C@H]1CN([C@@H](C)CO)C(=O)c2cccc(NC(=O)Nc3ccccc3)c2O[C@@H]1CN(C)Cc1ccc(Cl)c(Cl)c1	none
CC(C)NC(=O)Nc1ccc2c(c1)CC(=O)N([C@H](C)CO)C[C@H](C)[C@H](CN(C)CC1CC1)O2	none
C[C@@H]1CN([C@H](C)CO)C(=O)c2cccc(NC(=O)Nc3ccc(C(F)(F)F)cc3)c2O[C@@H]1CN(C)C(=O)NC1CCCCC1	T cruzi intra 82
C[C@H]1CN([C@@H](C)CO)C(=O)Cc2cc(NC(=O)NC3CCCCC3)ccc2O[C@H]1CN(C)CC1CCCCC1	none
C[C@H](CO)N1C[C@H](C)[C@@H](CN(C)Cc2ccc(Cl)c(Cl)c2)Oc2c(NC(=O)Nc3ccc(C(F)(F)F)cc3)cccc2C1=O	T cruzi intra 82
COc1ccc(CN(C)C[C@@H]2Oc3ccc(NC(=O)Nc4ccccc4)cc3C(=O)N([C@H](C)CO)C[C@@H]2C)cc1	none (no result: A1 apoptosis 2)
C[C@@H]1CCCCO[C@H](CN(C)S(=O)(=O)c2cn(C)cn2)[C@@H](C)CN([C@@H](C)CO)C(=O)c2cc(NS(C)(=O)=O)ccc2O1	none (no result: T cruzi intra, INS-1E ATP HTS)
Cc1noc(C)c1S(=O)(=O)Nc1ccc2c(c1)C(=O)N([C@@H](C)CO)C[C@@H](C)[C@@H](CN(C)Cc1ccc(C(=O)Nc3ccccc3N)cc1)O2	none
Cc1ccc(S(=O)(=O)N(C)C[C@H]2Oc3ccc(NS(=O)(=O)c4ccc(F)cc4)cc3CC(=O)N([C@H](C)CO)C[C@H]2C)cc1	T cruzi intra 63
C[C@H](CO)N1C[C@H](C)[C@@H](CN(C)S(=O)(=O)c2ccc(F)cc2)Oc2c(NC(=O)Nc3ccc(C(F)(F)F)cc3)cccc2C1=O	T cruzi intra 56.8
C[C@@H]1CN([C@@H](C)CO)C(=O)c2cccc(NC(=O)c3ccncc3)c2O[C@@H]1CN(C)C(=O)Nc1ccc(F)cc1	none
COc1ccc(NC(=O)Nc2ccc3c(c2)CC(=O)N([C@@H](C)CO)C[C@H](C)[C@H](CN(C)C(=O)NC2CCCCC2)O3)cc1	none (no result: A1 apoptosis 2)
Cc1noc(C)c1NC(=O)N(C)C[C@H]1Oc2ccc(NC(=O)Nc3ccccc3)cc2CC(=O)N([C@@H](C)CO)C[C@@H]1C	none
COc1ccc(S(=O)(=O)Nc2cccc3c2O[C@H](CN(C)C(=O)NC(C)C)[C@H](C)CN([C@@H](C)CO)C3=O)cc1	none
Cc1ccc(S(=O)(=O)N(C)C[C@H]2Oc3ccc(NS(=O)(=O)c4ccc(F)cc4)cc3CC(=O)N([C@H](C)CO)C[C@@H]2C)cc1	none (no result: T cruzi intra, INS-1E ATP HTS)
Cc1noc(C)c1S(=O)(=O)Nc1ccc2c(c1)C(=O)N([C@H](C)CO)C[C@@H](C)[C@@H](CN(C)S(=O)(=O)c1cccs1)OCCCC[C@H](C)O2	none (no result: T cruzi intra, INS-1E ATP HTS)
C[C@H](CO)N1C[C@H](C)[C@H](CN(C)C(=O)NC2CCCCC2)Oc2ccc(NC(=O)CCC(F)(F)F)cc2C1=O	none (no result: INS-1E ATP HTS)
COc1ccc(NC(=O)N(C)C[C@@H]2Oc3ncc(C#CC(C)(C)O)cc3C(=O)N([C@H](C)CO)C[C@@H]2C)cc1	none (no result: INS-1E ATP HTS)
Cc1ccc(S(=O)(=O)Nc2cccc3c2O[C@@H](CN(C)Cc2ccc(-c4ccccc4)cc2)[C@@H](C)CN([C@@H](C)CO)C3=O)cc1	T cruzi intra 73.9 (no result: A1 apoptosis 2)
C[C@@H]1CCCCO[C@H](CN(C)C(=O)Nc2ccccc2)[C@@H](C)CN([C@H](C)CO)C(=O)c2cc(NC(=O)Nc3ccc(C(F)(F)F)cc3)ccc2O1	T cruzi intra 70 (no result: A1 apoptosis 2)
C[C@H]1CN([C@@H](C)CO)C(=O)c2cccc(NC(=O)CCCCCC(=O)Nc3ccccc3N)c2O[C@@H]1CN(C)S(=O)(=O)c1ccc(Cl)cc1	none
Cc1noc(C)c1S(=O)(=O)Nc1ccc2c(c1)CC(=O)N([C@@H](C)CO)C[C@@H](C)[C@@H](CN(C)Cc1ccc(C(F)(F)F)cc1)O2	none
C[C@@H]1CN([C@@H](C)CO)C(=O)c2cccc(NC(=O)c3nc4ccccc4s3)c2O[C@H]1CN(C)C(=O)Nc1ccc(F)cc1	none
C[C@@H]1CN([C@H](C)CO)C(=O)c2cccc(NC(=O)c3ccncc3)c2O[C@H]1CN(C)Cc1ccncc1	none
C[C@H](CO)N1C[C@H](C)[C@H](CN(C)C(=O)Nc2ccc(F)cc2)Oc2ccc(NS(=O)(=O)c3cccs3)cc2CC1=O	none
C[C@@H]1CN([C@H](C)CO)C(=O)c2cccc(NC(=O)c3ccc(-c4nccs4)cc3)c2O[C@@H]1CN(C)S(C)(=O)=O	none
C[C@@H]1CN([C@H](C)CO)C(=O)c2cc(NC(=O)Cn3cnnn3)ccc2O[C@@H]1CN(C)Cc1ccccc1	none
C[C@H](CO)N1C[C@H](C)[C@H](CN(C)Cc2cccc(C(F)(F)F)c2)Oc2ncc(Br)cc2C1=O	none (no result: INS-1E ATP HTS)
CNC[C@H]1Oc2ccc(NC(=O)c3ccncc3)cc2C(=O)N([C@H](C)CO)C[C@@H]1C	none
C[C@@H]1CN([C@H](C)CO)C(=O)c2cccc(NC(=O)c3ccc(-c4nccs4)cc3)c2O[C@H]1CN(C)Cc1ccc(Oc2ccccc2)cc1	T cruzi intra 81
CC(C)NC(=O)N(C)C[C@@H]1Oc2c(NC(=O)C3CC3)cccc2C(=O)N([C@H](C)CO)C[C@@H]1C	none (no result: A1 apoptosis 2)
